Reference: ChEMBL document CHEMBL2424657, “Identification of the KDM2/7 histone lysine demethylase subfamily inhibitor and its antiproliferative activity” (J Med Chem, 2013)

Experiments:
[1] = target: T1, Lysine-specific demethylase 4C (Homo sapiens, UniProt Q9H3R0); assay: Inhibition of KDM4C (unknown origin) using H3K9me3 peptide and 2-oxoglutarate as substrate after 1 hr by FDH-coupled assay
T1 sequence (Q9H3R0 whole entry): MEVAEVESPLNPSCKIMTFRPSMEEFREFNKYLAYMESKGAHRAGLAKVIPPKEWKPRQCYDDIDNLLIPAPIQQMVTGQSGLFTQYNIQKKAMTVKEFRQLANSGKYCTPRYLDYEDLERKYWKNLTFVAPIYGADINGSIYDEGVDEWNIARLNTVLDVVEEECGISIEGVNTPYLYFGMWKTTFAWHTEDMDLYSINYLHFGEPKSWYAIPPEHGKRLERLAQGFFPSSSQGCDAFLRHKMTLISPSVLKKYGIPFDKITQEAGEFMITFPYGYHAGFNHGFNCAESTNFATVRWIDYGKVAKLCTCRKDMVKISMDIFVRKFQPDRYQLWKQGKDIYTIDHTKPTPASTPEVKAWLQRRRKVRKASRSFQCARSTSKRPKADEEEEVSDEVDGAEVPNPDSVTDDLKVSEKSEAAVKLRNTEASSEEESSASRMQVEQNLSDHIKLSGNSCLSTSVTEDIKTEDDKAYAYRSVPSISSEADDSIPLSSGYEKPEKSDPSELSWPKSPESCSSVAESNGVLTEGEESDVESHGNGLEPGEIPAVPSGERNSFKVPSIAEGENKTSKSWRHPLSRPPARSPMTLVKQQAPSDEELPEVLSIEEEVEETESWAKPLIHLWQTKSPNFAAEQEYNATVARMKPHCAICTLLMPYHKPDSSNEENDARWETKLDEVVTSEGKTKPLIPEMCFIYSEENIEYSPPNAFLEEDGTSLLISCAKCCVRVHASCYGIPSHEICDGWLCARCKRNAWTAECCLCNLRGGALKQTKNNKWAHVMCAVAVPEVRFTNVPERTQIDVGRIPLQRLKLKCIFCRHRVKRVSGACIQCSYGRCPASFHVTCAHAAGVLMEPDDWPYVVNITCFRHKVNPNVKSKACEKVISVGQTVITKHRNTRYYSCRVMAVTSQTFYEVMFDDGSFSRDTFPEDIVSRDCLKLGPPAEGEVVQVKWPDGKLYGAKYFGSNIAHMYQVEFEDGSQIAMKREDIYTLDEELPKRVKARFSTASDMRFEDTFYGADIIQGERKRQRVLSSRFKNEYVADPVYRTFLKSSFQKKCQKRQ

[2] = target: Histone lysine demethylase PHF8 (Homo sapiens, UniProt Q9UPP1); assay: Inhibition of KDM7B (unknown origin) using H3K4me3K9me2 and 2-oxoglutarate as substrate after 1 hr by matrix-assisted laser desorption ionization time of flight mass spectrometry
How it was run: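 Enzyme (0.5 mg/mL) was reacted with 5 μM H3K4me3K9me2 peptide, 0.5 mM 2-oxoglutarate, 20 μM Fe(II), 20 μM ZnCl2, 0.5 mM ascorbate, 150 mM KCl, glutathione and DTT in 10 mM Tris-HCl pH 8.0 for 1 h at 37 °C. Inhibition was calculated from the remaining H3K9me2, and IC50 was taken as the concentration halving H3K9me2 removal. Values are means of two experiments.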

[3] = target: T2, Lysine-specific demethylase 2A (Homo sapiens, UniProt Q9Y2K7); assay: Inhibition of KDM2A (unknown origin)
T2 sequence (Q9Y2K7 whole entry): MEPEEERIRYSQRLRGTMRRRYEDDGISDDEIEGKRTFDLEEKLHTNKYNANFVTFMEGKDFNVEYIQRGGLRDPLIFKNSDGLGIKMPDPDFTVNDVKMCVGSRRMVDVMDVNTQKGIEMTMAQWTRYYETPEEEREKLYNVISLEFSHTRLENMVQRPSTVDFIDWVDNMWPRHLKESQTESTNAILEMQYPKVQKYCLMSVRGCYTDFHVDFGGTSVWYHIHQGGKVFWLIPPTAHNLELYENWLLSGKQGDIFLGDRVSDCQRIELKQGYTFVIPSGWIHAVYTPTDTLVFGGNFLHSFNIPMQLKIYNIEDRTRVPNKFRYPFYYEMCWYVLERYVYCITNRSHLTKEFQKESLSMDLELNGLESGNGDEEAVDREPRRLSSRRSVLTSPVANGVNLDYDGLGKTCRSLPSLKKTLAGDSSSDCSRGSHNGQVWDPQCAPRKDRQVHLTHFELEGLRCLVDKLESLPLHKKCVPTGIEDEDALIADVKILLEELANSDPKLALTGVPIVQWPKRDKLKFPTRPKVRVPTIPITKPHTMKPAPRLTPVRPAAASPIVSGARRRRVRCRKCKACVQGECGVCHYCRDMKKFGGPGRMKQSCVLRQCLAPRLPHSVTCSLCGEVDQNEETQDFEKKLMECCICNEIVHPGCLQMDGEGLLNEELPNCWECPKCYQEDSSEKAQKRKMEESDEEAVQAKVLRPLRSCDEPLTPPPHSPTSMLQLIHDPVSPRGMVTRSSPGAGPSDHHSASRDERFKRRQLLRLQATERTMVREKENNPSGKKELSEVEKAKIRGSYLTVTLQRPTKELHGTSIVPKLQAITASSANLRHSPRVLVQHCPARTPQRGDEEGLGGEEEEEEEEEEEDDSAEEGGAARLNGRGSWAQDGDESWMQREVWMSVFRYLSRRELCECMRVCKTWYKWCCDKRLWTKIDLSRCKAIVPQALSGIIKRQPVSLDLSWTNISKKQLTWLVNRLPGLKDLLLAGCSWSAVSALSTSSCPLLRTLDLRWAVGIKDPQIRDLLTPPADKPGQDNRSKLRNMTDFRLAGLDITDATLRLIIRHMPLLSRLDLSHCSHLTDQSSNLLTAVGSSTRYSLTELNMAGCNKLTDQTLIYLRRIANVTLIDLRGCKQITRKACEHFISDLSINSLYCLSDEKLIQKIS

[4] = target: Lysine-specific demethylase 7A/7B (Mus musculus) (UniProt Q3UWM4+Q80TJ7); assay: Inhibition of KDM7A/7B in mouse N2a cells assessed as H3K27me2 level after 24 hrs by Western blot analysis; assay type: cell-based
How it was run: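 Cells (5×10^5) were treated for 24 h in OPTI-MEM and lysed in SDS buffer. Equal protein amounts, set by Bradford assay, were resolved on 4–20% SDS-PAGE and blotted. Blots were probed with anti-H3K27me2 (1:1000) and anti-H3 (1:100000) as loading reference, detected with an HRP secondary antibody, and visualized by ECL.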

[5] = system: HeLa; assay: Growth inhibition of human HeLa cells after 48 hrs by MTT assay; assay type: functional
How it was run: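 Cells were seeded at 5000/well in RPMI 1640 with 10% FBS and allowed to attach overnight, then exposed for 48 h at 37 °C in 5% CO2. MTT was added for 3 h, and the dye was solubilized in HCl–2-propanol and read at 560 nm (reference 750 nm).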

Histone lysine demethylase PHF8, sequence (Q9UPP1 whole entry): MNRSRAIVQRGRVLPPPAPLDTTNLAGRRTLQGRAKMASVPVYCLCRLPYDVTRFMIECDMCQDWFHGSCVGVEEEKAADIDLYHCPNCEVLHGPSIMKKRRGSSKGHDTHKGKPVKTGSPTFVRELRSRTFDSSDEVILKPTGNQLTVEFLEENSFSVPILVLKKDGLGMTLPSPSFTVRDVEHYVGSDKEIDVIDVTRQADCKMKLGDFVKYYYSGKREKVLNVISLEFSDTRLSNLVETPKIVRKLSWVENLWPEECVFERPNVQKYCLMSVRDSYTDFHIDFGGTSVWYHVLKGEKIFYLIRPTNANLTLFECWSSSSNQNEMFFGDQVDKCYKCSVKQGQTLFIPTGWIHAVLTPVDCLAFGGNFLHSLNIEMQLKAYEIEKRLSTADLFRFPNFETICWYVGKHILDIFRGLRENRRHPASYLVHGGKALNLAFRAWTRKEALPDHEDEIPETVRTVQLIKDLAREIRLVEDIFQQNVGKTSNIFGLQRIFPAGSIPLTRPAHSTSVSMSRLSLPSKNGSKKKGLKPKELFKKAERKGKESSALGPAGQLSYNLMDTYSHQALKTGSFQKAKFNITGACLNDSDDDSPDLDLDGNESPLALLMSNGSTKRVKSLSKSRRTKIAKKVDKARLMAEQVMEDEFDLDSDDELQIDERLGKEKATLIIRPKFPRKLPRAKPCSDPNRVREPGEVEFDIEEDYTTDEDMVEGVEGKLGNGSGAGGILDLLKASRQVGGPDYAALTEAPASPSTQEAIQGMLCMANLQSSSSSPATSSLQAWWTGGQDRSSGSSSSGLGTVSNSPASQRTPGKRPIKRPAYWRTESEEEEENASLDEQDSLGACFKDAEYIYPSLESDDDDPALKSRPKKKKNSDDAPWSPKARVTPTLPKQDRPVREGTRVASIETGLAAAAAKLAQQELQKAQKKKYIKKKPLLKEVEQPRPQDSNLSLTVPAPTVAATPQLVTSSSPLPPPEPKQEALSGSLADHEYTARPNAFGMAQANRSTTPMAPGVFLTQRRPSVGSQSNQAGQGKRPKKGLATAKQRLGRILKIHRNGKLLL
Lysine-specific demethylase 7A/7B (Mus musculus), sequence (Q3UWM4 whole entry, looked up): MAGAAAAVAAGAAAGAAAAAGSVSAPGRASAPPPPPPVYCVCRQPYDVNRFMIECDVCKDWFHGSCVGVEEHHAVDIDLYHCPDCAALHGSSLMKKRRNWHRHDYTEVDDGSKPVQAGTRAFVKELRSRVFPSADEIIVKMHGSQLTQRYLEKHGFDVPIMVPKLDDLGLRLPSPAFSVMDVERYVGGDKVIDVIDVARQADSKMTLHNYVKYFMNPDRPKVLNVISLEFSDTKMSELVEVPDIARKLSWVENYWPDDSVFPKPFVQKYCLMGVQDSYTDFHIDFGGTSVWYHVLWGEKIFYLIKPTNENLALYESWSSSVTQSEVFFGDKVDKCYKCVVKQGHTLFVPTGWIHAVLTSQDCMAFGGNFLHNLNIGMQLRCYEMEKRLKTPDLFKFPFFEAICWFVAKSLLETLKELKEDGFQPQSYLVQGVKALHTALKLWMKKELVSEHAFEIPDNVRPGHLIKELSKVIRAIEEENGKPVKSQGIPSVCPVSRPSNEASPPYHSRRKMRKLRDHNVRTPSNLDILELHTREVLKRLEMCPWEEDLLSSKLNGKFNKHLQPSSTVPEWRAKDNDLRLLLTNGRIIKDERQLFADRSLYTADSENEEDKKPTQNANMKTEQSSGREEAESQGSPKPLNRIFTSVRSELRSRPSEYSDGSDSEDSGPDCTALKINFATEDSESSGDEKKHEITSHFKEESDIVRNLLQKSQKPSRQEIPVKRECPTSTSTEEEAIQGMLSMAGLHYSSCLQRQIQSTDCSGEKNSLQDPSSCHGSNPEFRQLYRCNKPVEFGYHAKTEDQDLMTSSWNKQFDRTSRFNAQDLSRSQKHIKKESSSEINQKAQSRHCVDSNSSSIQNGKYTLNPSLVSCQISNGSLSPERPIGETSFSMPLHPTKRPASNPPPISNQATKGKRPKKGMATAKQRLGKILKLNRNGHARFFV
Lysine-specific demethylase 7A/7B (Mus musculus), sequence (Q80TJ7 whole entry, looked up): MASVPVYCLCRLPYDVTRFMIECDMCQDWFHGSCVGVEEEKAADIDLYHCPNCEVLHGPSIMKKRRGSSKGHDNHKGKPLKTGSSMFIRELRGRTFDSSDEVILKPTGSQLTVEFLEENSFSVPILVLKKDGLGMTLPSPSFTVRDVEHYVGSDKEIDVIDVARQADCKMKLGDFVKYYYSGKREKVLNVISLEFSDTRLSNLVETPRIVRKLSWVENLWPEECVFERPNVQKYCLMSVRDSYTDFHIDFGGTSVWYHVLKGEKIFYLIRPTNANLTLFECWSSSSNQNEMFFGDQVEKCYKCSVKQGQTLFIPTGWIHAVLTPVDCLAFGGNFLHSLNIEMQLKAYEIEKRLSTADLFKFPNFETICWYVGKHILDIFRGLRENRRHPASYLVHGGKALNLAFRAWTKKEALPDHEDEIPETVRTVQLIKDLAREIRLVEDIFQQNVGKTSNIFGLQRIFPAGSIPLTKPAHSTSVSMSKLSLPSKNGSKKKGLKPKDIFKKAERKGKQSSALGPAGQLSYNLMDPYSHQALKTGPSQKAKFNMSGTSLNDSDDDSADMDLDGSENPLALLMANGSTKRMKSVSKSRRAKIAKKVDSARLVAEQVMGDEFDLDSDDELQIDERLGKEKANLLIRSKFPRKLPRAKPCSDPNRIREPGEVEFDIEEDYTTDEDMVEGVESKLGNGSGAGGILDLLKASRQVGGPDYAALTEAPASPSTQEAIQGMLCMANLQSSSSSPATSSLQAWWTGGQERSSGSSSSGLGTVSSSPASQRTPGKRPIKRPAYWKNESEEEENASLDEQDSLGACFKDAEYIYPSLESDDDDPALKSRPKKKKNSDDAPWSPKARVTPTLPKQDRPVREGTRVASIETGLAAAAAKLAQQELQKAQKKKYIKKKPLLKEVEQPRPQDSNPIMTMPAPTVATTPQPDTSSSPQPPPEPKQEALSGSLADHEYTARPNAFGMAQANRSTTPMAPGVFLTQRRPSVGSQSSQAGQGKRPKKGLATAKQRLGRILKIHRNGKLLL

| SMILES | IC50 [1] | IC50 [2] | IC50 [3] | inhibition [4] | GI50 [5] |
| --- | --- | --- | --- | --- | --- |
| O=C(O)CCN(O)C(=O)CCCCCCCCC1CC1 | 83 µM | 1.2 µM | 6.8 µM | Dose-dependent effect | 40 µM |
| CN(C)CCCCCCCCC(=O)N(O)CCC(=O)O | 2.2 µM | 19 µM | 0.2 µM | – | > 470 µM |
